Reference: the array DNA melting data of Ke et al. (doi:10.1101/2024.01.08.574731)

Assays:
[1] = folding enthalpy; higher = less favourable; fluorescence melt of hairpins on a sequencing array, two-state fit; conditions: sodium 0.088 M
How it was run: (§1)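 Two-state fits, bootstrapped, provided melting temperature and folding enthalpy from Cy3 fluorescence normalised to pre-quench Cy3 and to control constructs. Library hairpins with annealed Cy3 and quencher oligos were imaged on a sequenced MiSeq flow cell in 50 mM Na-HEPES pH 8.0, 25 mM NaCl, at 2.5 °C intervals up to 60 °C. Four replicates were combined with inverse-variance weighting. A 9.35 °C upward shift was applied to fitted temperatures to match UV melts.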

[2] = melting temperature; fluorescence melt of hairpins on a sequencing array, two-state fit, raised by 9.35 °C to match UV melts; conditions: sodium 0.088 M
How it was run: as §1

| Sequence | folding enthalpy [1] | Tm [2] |
| --- | --- | --- |
| AACACGAAAGTGTT (((((....))))) | -18.9 kcal/mol | 56.8 °C |
| AACGGGAAACCGTT (((((....))))) | -18.5 kcal/mol | 50.6 °C |
| AACTCGAAAGAGTT (((((....))))) | -17.7 kcal/mol | 50.7 °C |
| AATTGGAAACAATT (((((....))))) | -11.3 kcal/mol | 31.6 °C |
| ACAATGAAAATTGT (((((....))))) | -11.1 kcal/mol | 34.8 °C |
| ACACAGAAATGTGT (((((....))))) | -14.7 kcal/mol | 45.9 °C |
| ACCAGGAAACTGGT (((((....))))) | -21.4 kcal/mol | 49.2 °C |
| ACCGTGAAAACGGT (((((....))))) | -17 kcal/mol | 55.4 °C |
| ACGGAGAAATCCGT (((((....))))) | -19 kcal/mol | 49.2 °C |
| ACTAGGAAACTAGT (((((....))))) | -13.9 kcal/mol | 37.9 °C |
| ACTCAGAAATGAGT (((((....))))) | -22 kcal/mol | 36.7 °C |
| ACTGGGAAACCAGT (((((....))))) | -15.9 kcal/mol | 47.6 °C |
| AGAAGCAGAAATGGTTCT ((((.((....)).)))) | -27.4 kcal/mol | 34.5 °C |
| AGACAGAAATGTCT (((((....))))) | -15.8 kcal/mol | 41.7 °C |
| AGAGTGAAAACTCT (((((....))))) | -16.6 kcal/mol | 40.8 °C |
| AGATTGAAAAATCT (((((....))))) | -10.8 kcal/mol | 28.9 °C |
| AGCGTGAAAACGCT (((((....))))) | -18.5 kcal/mol | 65.6 °C |
| AGCTCGAAAGAGCT (((((....))))) | -20.8 kcal/mol | 68.6 °C |
| AGCTGGAAACAGCT (((((....))))) | -23.3 kcal/mol | 54.3 °C |
| AGGCTGAAAAGCCT (((((....))))) | -16.9 kcal/mol | 62.6 °C |
| AGGTGGAAACACCT (((((....))))) | -19.2 kcal/mol | 52.6 °C |
| AGTAACTGAAAAGTTACT (((((((....))))))) | -32.3 kcal/mol | 51.6 °C |
| AGTATGAAAATACT (((((....))))) | -15.2 kcal/mol | 32 °C |
| AGTCAGAAATGACT (((((....))))) | -18.9 kcal/mol | 43.3 °C |
| ATCATGAAAATGAT (((((....))))) | -13.8 kcal/mol | 38.5 °C |

| Sequence | folding enthalpy [1] | Tm [2] |
| --- | --- | --- |
| ATCCTGAAAAGGAT (((((....))))) | -18.9 kcal/mol | 45.2 °C |
| ATGACGAAAGTCAT (((((....))))) | -19.1 kcal/mol | 56.8 °C |
| ATGCTGAAAAGCAT (((((....))))) | -18.6 kcal/mol | 50.8 °C |
| ATGTGGAAACACAT (((((....))))) | -20.3 kcal/mol | 46.1 °C |
| CAACGGAAACGTTG (((((....))))) | -25.9 kcal/mol | 52.6 °C |
| CAAGCAGAAATGGTTG (((.((....)).))) | -19.3 kcal/mol | 33.6 °C |
| CAATCCGAAAGGCTTG (((.((....)).))) | -17 kcal/mol | 34.7 °C |
| CAATTGAAAAATTG (((((....))))) | -13.6 kcal/mol | 35.6 °C |
| CACAGGAAACTGTG (((((....))))) | -21 kcal/mol | 50.2 °C |
| CACCTGAAAAGGTG (((((....))))) | -23.8 kcal/mol | 54.4 °C |
| CACGTGAAAACGTG (((((....))))) | -24.9 kcal/mol | 58.6 °C |
| CACTTGAAAAAGTG (((((....))))) | -21.2 kcal/mol | 43.6 °C |
| CAGCAGAAATGCTG (((((....))))) | -25.6 kcal/mol | 53 °C |
| CAGGGGAAACCCTG (((((....))))) | -23.2 kcal/mol | 52.5 °C |
| CAGTGGAAACACTG (((((....))))) | -23 kcal/mol | 51.7 °C |
| CATATGAAAATATG (((((....))))) | -11.8 kcal/mol | 32.2 °C |
| CATGGGAAACCATG (((((....))))) | -22.3 kcal/mol | 47.8 °C |
| CATGTGAAAACATG (((((....))))) | -23.3 kcal/mol | 47.2 °C |
| CCAACGAAAGTTGG (((((....))))) | -25.4 kcal/mol | 58 °C |
| CCAGGGAAACCTGG (((((....))))) | -20.6 kcal/mol | 53 °C |
| CCCAGGAAACTGGG (((((....))))) | -20.4 kcal/mol | 54.3 °C |
| CCCATGAAAATGGG (((((....))))) | -20.9 kcal/mol | 51.2 °C |
| CCCCTGAAAAGGGG (((((....))))) | -25.4 kcal/mol | 57.2 °C |
| CCGAGGAAACTCGG (((((....))))) | -23.9 kcal/mol | 55.9 °C |
| CCGATGAAAATCGG (((((....))))) | -21.4 kcal/mol | 55.6 °C |

| Sequence | folding enthalpy [1] | Tm [2] |
| --- | --- | --- |
| CCGTAGAAATACGG (((((....))))) | -17.8 kcal/mol | 47.3 °C |
| CCTAAGAAATTAGG (((((....))))) | -8.08 kcal/mol | 28.1 °C |
| CCTACGAAAGTAGG (((((....))))) | -20.4 kcal/mol | 57 °C |
| CCTCTGAAAAGAGG (((((....))))) | -20.4 kcal/mol | 48.7 °C |
| CGAAACGGAAACGTGTCG (((.(((....))).))) | -31.5 kcal/mol | 47.5 °C |
| CGAAAGCGGAAACGCTCG (((..(((....)))))) | -18.2 kcal/mol | 43.5 °C |
| CGAAATCGGAAACGATCG (((..(((....)))))) | -22.6 kcal/mol | 34 °C |
| CGAACCGGAAACGGATCG (((.(((....))).))) | -27.6 kcal/mol | 51.6 °C |
| CGAACGGAAACGTATTCG ((((((....)))..))) | -17.7 kcal/mol | 29.1 °C |
| CGAACGGAAACGTCCTCG ((((((....)))..))) | -11.4 kcal/mol | 26.2 °C |
| CGAACGGAAACGTCTCG ((((((....))).))) | -29.3 kcal/mol | 36.8 °C |
| CGAACGGAAACGTGATCG ((((((....)))..))) | -19.6 kcal/mol | 28.6 °C |
| CGAACGGAAACGTTGTCG ((((((....)))..))) | -14.1 kcal/mol | 36.3 °C |
| CGAACGGAAACGTTTCG ((((((....))).))) | -26.2 kcal/mol | 46.1 °C |
| CGAACGGAAACGTTTTCG ((((((....)))..))) | -16.3 kcal/mol | 30.4 °C |
| CGAAGCGGAAACGCGTCG (((.(((....))).))) | -29.1 kcal/mol | 55.1 °C |
| CGACAACGGAAACGTTCG (((..(((....)))))) | -14.3 kcal/mol | 35.9 °C |
| CGACCCCGGAAACGGTCG (((..(((....)))))) | -21.3 kcal/mol | 44.4 °C |
| CGACCGGAAACGGATCG ((((((....))).))) | -33.3 kcal/mol | 48.5 °C |
| CGACCGGAAACGGATTCG ((((((....)))..))) | -16.2 kcal/mol | 33.6 °C |
| CGACCGGAAACGGCTTCG ((((((....)))..))) | -17 kcal/mol | 28.5 °C |
| CGACCGGAAACGGGTCG ((((((....))).))) | -32.4 kcal/mol | 56.9 °C |
| CGACGACGGAAACGTTCG (((..(((....)))))) | -14.5 kcal/mol | 36.9 °C |
